Screens deposited in PubChem by Sanford-Burnham Center for Chemical Genomics.
These entries were drawn from the full list.
HKDC1 activator: activators of human hexokinase HKDC1; 0.056% of 340,000 active; recombinant HKDC1, G6PDH/diaphorase resazurin fluorescence; stronger effect = lower value; activity change, negative = activation, % at 20 µM; AID 493187;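 active means activation of 40% or more at 20 µM, a change of -40% or lower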
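Dosing: single compound dose of 20 µM, 1% DMSO final / Test system: in-house human HKDC1 enzyme, G6PDH and diaphorase coupling enzymes / Quantity: 5 µg/mL HKDC1 final / Incubation: enzyme reaction 90 min, room temperature, in dark / Buffer or medium: pH 8.0 Tris with MgCl2 / Detection: coupled resazurin-to-resorufin fluorescence, Ex 525/Em 613 nm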
Starred values were filed as active, the others as inactive.

SMILES | HKDC1 activator
O=C(Nc1ccc2nc(-c3ccco3)c(-c3ccco3)nc2c1)N1CCN(c2ccccn2)CC1 | 57
O=c1cc(O)c2sc(Nc3ccc(F)c(Cl)c3)nc2[nH]1 | 46
CCCCNC(=O)c1sc(=S)n2c1[nH]c(=O)c1ccccc12 | 38
CC(=O)N(C1=C(Cl)C(=O)c2ccccc2C1=O)C1CCCCC1 | 58
COc1ccc(OC(=O)N2C/C(=C/c3ccccc3)C(=O)/C(=C\c3ccccc3)C2)cc1 | 36
COc1cc(SC#N)ccc1N=Cc1c(C)[nH]n(-c2ccc(Cl)cc2)c1=O | -41*
O=C(O)c1ccc(NC2=C/C(=N/S(=O)(=O)c3ccccc3)c3ccccc3C2=O)cc1 | 72
O=C(O)CSc1cc(NS(=O)(=O)c2ccc(Cl)cc2)c2ccccc2c1O | 65
CC1(C)Cc2ccccc2C2=NNC(=O)C2=N1 | 53
Nc1nc(N2CCN(c3ccccn3)CC2)nc2ccccc12 | -58*
CC(OC(=O)c1cc(O)c2ccccc2c1O)C(=O)Nc1ccc(C(N)=O)cc1 (stereo not drawn) | 39
COC(=O)c1ccc(CCc2cc(O)c(Br)cc2O)cc1 | 69
CC(=O)NC1=C(N(C)C2CCS(=O)(=O)C2)C(=O)c2ccccc2C1=O (stereo not drawn) | 39
O=C(NN1CCOCC1)c1ccc(Cl)c([N+](=O)[O-])c1 | 36
COc1ccc(S(=O)(=O)/N=C2/C=CC(=O)C(C)=C2C)cc1 | 52
CC(=NNC(=S)N1CCCCC1)c1cccc(C)n1 | -40*
Oc1ccc(/C=N/Nc2ncc(Br)cn2)c(O)c1 | 39
CN(c1ccc(C(=O)N2CCN(Cc3ccccc3)CC2)cc1)S(=O)(=O)c1ccccc1 | -76*
CC(=NNC(=S)N1CCN(C2CCCCCC2)CC1)c1ccccn1 | -42*
O=[N+]([O-])c1ccc(-c2csc(N/N=C/c3cccnc3)n2)cc1 | 36
Cn1c(/N=C/c2c(O)ccc3ccccc23)nc2ccccc21 | 54
COC(=O)CCC(=O)Nc1sc(Cc2ccccc2)c(C)c1C(N)=O | -44*
CC(C)(C=O)C1=CC(=O)c2ccccc2C1=O | 51
COc1ccc(NC(=O)Cc2c[nH]c3ccccc23)cc1S(=O)(=O)N1CCCCC1 | 49
NC(=O)C1CCN(C2=C(Cl)C(=O)c3ccccc3C2=O)CC1 | 47
SMILES | HKDC1 activator
CCOC(=O)c1cc2c(=Cc3ccc(N(C)C)cc3)c3ccccc3n2[n+]1C | 37
CCOc1ccc(N)c(SSc2cc(OCC)ccc2N)c1 | -42*
CC(=O)NC1C(=O)N(CCN2CCOCC2)c2ccc(C)cc21 (stereo not drawn) | 86
[S-]c1nnc(-c2ccc(Br)cc2)n1-c1ccccc1.[Zn+2] | 49
C/C(=N\NC(=O)c1c(C)nc2ccccn12)c1ccc(O)cc1O | -45*
O=C(/C=C/c1cccs1)Nc1scc(-c2ccccc2)c1C(=O)O | 81
Cc1ccc(S(=O)(=O)N2CCN(C(=O)CN3C(=O)NC4(CCCCC4)C3=O)CC2)c(C)c1 | 38
O=C(c1c[nH]c(C(=O)C(Cl)(Cl)Cl)c1)c1ccccc1F | 37
O=C(COC(=O)c1n[nH]c2ccccc12)c1cccc(Br)c1 | 38
Cc1cc(C)c(S(=O)(=O)Nc2cc(SCC(=O)O)c(O)c3ccccc23)cc1C | 54
COc1ccccc1NC(=S)NN=C(C)c1ccccn1 | -41*
CCc1nn2c(=O)cc(COc3ccc(/C=C4\C(=N)N5N=C(C)SC5=NC4=O)cc3)nc2s1 | 58
COc1cc2c(C#N)c(N3CCc4ccccc4C3)nc(N)c2c(N)n1 | 41
O=c1oc2cc(Oc3c([N+](=O)[O-])cc(C(F)(F)F)cc3[N+](=O)[O-])ccc2c2c1CCCC2 | 40
CC(=O)n1cc(N(C(=O)CCl)c2ccc([N+](=O)[O-])cc2)c2ccccc21 | 48
NS(=O)(=O)c1ccc(N/N=C/c2ccc(O)c(O)c2O)c([N+](=O)[O-])c1 | 36
Cc1cc(C)c(S(=O)(=O)/N=C2/C=C(SCC(=O)O)C(=O)c3ccccc32)cc1C | 51
CCC[n+]1c2ccccc2cc2ccccc21 | 37
O=C1C=C(N2CCCCC2)c2ccccc2C1=O | 81
Cc1cc2cc(CCNC(=O)c3ccc(S(=O)(=O)N4CCOCC4)cc3)c(=O)[nH]c2cc1C | 41
S=C(NCc1ccccn1)NN=Cc1ccccn1 | -44*
CC(=O)n1cc(N(C(=O)CCl)c2ccc(Cl)cc2)c2ccccc21 | 58
O=C1NC(=S)S/C1=C\C=C\c1ccc([N+](=O)[O-])o1 | 38
Cc1ccccc1NC(=S)N/N=C/c1ccc(O)cc1O | -42*
CC(=O)c1cc(O)c2ccccc2c1O | 44
SMILES | HKDC1 activator
O=C1C(O)=CC(=C(c2ccccc2)c2ccccc2)c2ccccc21 | 78
CC(C(=O)O)N1C(=O)/C(=C/C=C/c2ccco2)SC1=S (stereo not drawn) | 56
CCCCNC(=O)c1sc(=S)n2c1[nH]c(=O)c1ccc(C(=O)NCCc3ccc(OC)c(OC)c3)cc12 | 48
O=C(CSc1nc(-c2ccc(F)cc2)nc2c1Cc1ccccc1O2)Nc1cccc(C(=O)O)c1 | 57
Cc1ccc(SSc2cc(C)ccc2N)c(N)c1 | -44*
CCOC(=O)/C=C(\C)Sc1cc(O)c2ccccc2c1O | 57
CC(=NNC(=S)Nc1cccc(Cl)c1)c1ccccn1 | -46*
COc1ccc(OC)c2[nH]c(=O)c(CCNC(=O)c3cc4ccccc4o3)cc12 | 38
O=C(O)c1cc(O)c2c(c1)[C@@H]([C@H]1c3cc(C(=O)O)cc(O)c3C(=O)c3c(O[C@@H]4O[C@H](CO)[C@@H](O)[C@H](O)[C@H]4O)cccc31)c1cccc(O[C@@H]3O[C@H](CO)[C@@H](O)[C@H](O)[C@H]3O)c1C2=O | 80
COC1=CC(=O)C(C2CC(=O)c3c(O)cc(O)cc3O2)=CC1=O (stereo not drawn) | 60
O=C1C(F)=CC(COC(c2ccccc2)(c2ccccc2)c2ccccc2)OC1n1cc(F)c(=O)[nH]c1=O (stereo not drawn) | 40
Cc1ccc(NC2=C/C(=N\S(=O)(=O)c3cccs3)c3ccccc3C2=O)c(C)c1 | 40
N#C/C(C(N)=O)=c1/ccc2c(c1)N1C3=C(CCCC3)CC3CCCCC31N=2 (stereo not drawn) | 52
Cc1ccc2cc(CCNC(=O)c3ccc(S(=O)(=O)N4CCCCC4)cc3)c(=O)[nH]c2c1 | 40
O=C(CCl)N(c1ccc(Cl)cc1)c1c[nH]c2ccccc12 | 41
O=C1C(=O)c2c(C(=O)c3ccccc3)coc2-c2ccccc21 | 51
Cc1ccc(S(=O)(=O)N(C(=O)c2ccco2)c2cc3sc(=O)oc3c3ccccc23)cc1 | 37
CSc1nc(N)nc2c1ncn2CC(=O)N[C@H](C)c1cccc2ccccc12 | -55*
O=C1/C(=C\c2ccc(Cl)c(Cl)c2)CN(C(=O)CCN2CCOCC2)C/C1=C/c1ccc(Cl)c(Cl)c1 | 61
c1ccc2oc(C3=NNC(=NC4CC4)SC3)cc2c1 | -47*
COc1ccc(C(=O)/C=C/Sc2nc3ccccc3o2)cc1 | 38
C=CCN1C=C2C(=O)C(C)(OC(=O)CCC(=O)OC)C(=O)C(Br)=C2C=C1c1ccc(OC)cc1 (stereo not drawn) | 36
N=C1N(c2ccccc2)C(=S)C(=Nc2ccccc2)N1c1ccccc1 | -77*
